Reference: ChEMBL document CHEMBL1124965, “Synthesis and dopamine agonist properties of (+-)-trans-3,4,4a,10b-tetrahydro-4-propyl-2H,5H-[1]benzopyrano [4,3-b]-1,4-oxazin-9-ol and its enantiomers” (J Med Chem, 1990)

What was measured:
[1] = tested on: Rattus norvegicus; experiment: Reversal of reserpine-induced depression in rat (dose administered subcutaneously) Values generated from three doses;5-10 rats were used per dose.; type: functional; settings: sc
In short: (§1)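 Rats pretreated with reserpine 5 mg/kg 24 h before testing; drug given sc and reversal of spontaneous locomotor inhibition measured; ED50 derived from three doses with 5–10 rats per dose.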

[2] = tested on: Mus musculus; experiment: Inhibition of locomotor activity (LMA) in mice by the compound administered intraperitoneally.; type: functional
In short: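 Spontaneous exploratory locomotor activity in mice after ip dosing; ED50 derived from four doses with at least three animals per dose.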

[3] = tested on: Rattus norvegicus; experiment: Inhibition of gamma-butyrolactone-stimulated DOPA synthesis in the corpus striatum of rats (dose administered subcutaneously); type: functional; settings: sc
In short: (§2)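 Male Long-Evans rats dosed 30 min before GBL (750 mg/kg ip) plus decarboxylase inhibitor NSD 1015 (100 mg/kg ip); killed 30 min later. Striatal DOPA measured by HPLC with electrochemical detection. Expressed as percentage reversal versus GBL/NSD 1015-treated animals; N = 4–5.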

[4] = tested on: Rattus norvegicus; experiment: Inhibition of dopamine neuronal firing activity in the rat substantia nigra DA neutrons (2.2 mg/kg administered intraperitoneally); type: functional
In short: (§3)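 Chloral hydrate-anesthetized rats; zona compacta DA cells recorded, identified by waveform and firing pattern, site confirmed histologically. Drug given ip via indwelling catheter. Baseline is the mean of the 2 min before injection; effect is the mean over the 1-min period of maximal inhibition; percent decrease, N = 3–4 cells.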

[5] = tested on: Rattus norvegicus; experiment: Inhibition of locomotor activity (LMA) in rats generated from four doses of 5-12 animals per dose (dose administered subcutaneously); settings: sc
[6] = tested on: Rattus norvegicus; experiment: Inhibition of gamma-butyrolactone-stimulated DOPA synthesis in the corpus striatum of rats (30 mg/kg administered intraperitoneally); type: functional; in short: as §2
[7] = tested on: Rattus norvegicus; experiment: Inhibition of locomotor activity (LMA) in rats generated from four doses of 5-12 animals per dose (dose administered po)
[8] = biological target: T1, D(2) dopamine receptor (Rattus norvegicus, UniProt P61169); experiment: Affinity for [3H]N-propylnorapomorphine (NPA) Dopamine receptor D2
[9] = tested on: Rattus norvegicus; experiment: Reversal of reserpine-induced depression in rat (dose administered subcutaneously); type: functional; settings: sc; in short: as §1
[10] = species on record: Rattus norvegicus; experiment: Inhibition of gamma-butyrolactone-stimulated DOPA synthesis in the corpus striatum of rats; type: functional; in short: as §2
[11] = biological target: T1, D(2) dopamine receptor; experiment: Concentration inhibiting specific binding of [3H]haloperidol to Dopamine receptor D2 from rat striatal brain.
[12] = tested on: Rattus norvegicus; experiment: Reversal of reserpine-induced depression in rat (dose administered subcutaneously) Values generated from three doses; 5-10 rats were used per dose.; settings: sc
[13] = tested on: Rattus norvegicus; experiment: Inhibition of dopamine neuronal firing activity in the rat substantia nigra DA neutrons (0.25 mg/kg administered intraperitoneally); type: functional; in short: as §3
[14] = tested on: Rattus norvegicus; experiment: Inhibition of gamma-butyrolactone-stimulated DOPA synthesis in the corpus striatum of rats (2 mg/kg administered intraperitoneally); type: functional; in short: as §2
[15] = Mus musculus, ip, read-out: ED50

T1 sequence (P61169 whole entry): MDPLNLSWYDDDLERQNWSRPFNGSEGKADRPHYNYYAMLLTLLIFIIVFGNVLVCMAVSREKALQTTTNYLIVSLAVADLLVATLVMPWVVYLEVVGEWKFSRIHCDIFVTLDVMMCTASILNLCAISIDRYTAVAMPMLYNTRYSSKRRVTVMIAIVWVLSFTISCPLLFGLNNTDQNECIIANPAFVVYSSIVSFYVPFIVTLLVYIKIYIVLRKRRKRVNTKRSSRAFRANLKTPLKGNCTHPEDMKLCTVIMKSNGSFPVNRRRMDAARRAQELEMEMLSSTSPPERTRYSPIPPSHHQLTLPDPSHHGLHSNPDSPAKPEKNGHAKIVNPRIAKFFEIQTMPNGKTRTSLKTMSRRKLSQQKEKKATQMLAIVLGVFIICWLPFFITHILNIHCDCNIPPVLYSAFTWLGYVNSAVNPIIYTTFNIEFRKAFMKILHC

| Compound | ED50 [1] [mg/kg] | ED50 [2, 15] [mg/kg] | ED50 [3] [mg/kg] | Decrease [4] [%] | ED50 [5] [mg/kg] | Percent reversal of GBL-stimulated DOPA synthesis [6] [%] | ED50 [7] [mg/kg] | IC50 [8] [nM] | ED50 [2] [mg/kg] | ED50 [9] [mg/kg] | Dose [10] [%] | IC50 [11] [nM] | ED50 [12] [mg/kg] | Decrease [13] [%] | Increase [14] [%] |
| --- | --- | --- | --- | --- | --- | --- | --- | --- | --- | --- | --- | --- | --- | --- | --- |
| CCCN(CCC)C1COc2ccc(O)cc2C1 (stereo not given) | 13.4 | 11.3 | 0.04 | 100 | 0.17 | 100 |  |  |  |  |  |  |  |  |  |
| CCCN1CCO[C@@H]2c3cc(O)ccc3OC[C@H]21 |  |  | 0.03 | 100 | 0.03 | 88.4 | 5.8 | 123 | 5.4 | 6.25 | 100 | 409 |  |  |  |
| CCCN1CCO[C@H]2c3cc(O)ccc3OC[C@@H]21 |  | > 30 |  | 9 |  | 0 |  |  |  |  |  | > 100000 |  |  |  |
| CCCN1CCO[C@@H]2c3cc(O)ccc3OC[C@H]21 (racemic) |  |  |  | 99 |  | 61.8 |  |  | 11 |  |  | 900 |  |  |  |
| CN1CCc2cccc3c2[C@H]1Cc1ccc(O)c(O)c1-3 [APOMORPHINE] |  | 0.3 | 0.06 |  | 0.021 |  |  |  |  |  |  |  | 0.096 | 100 | 100 |
